Laboratory results taken from ChEMBL document CHEMBL1138567, “Regioselective synthesis and antimicrobial screening of novel ketocarbazolodispiropyrrolidine derivatives” (2009).

Legend:
Type in all cases: functional
Settings in all cases: read-out: IZ
Staphylococcus aureus [1] = experiment: Antimicrobial activity against Staphylococcus aureus at 25 ug/ml after 24 hrs by agar diffusion method
Method in brief: (§1)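 Agar well diffusion: petri plates (9 cm) with about 9 ml nutrient agar, seeded with the test organism. Wells cut with a cork borer and loaded with test compound at 25, 50, 75 or 100 per ml; tetracycline as control. Incubated 37 °C for 24 h; average inhibition-zone diameter around wells measured (mm).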

Proteus vulgaris [2] = experiment: Antimicrobial activity against Proteus vulgaris at 25 ug/ml after 24 hrs by agar diffusion method; method in brief: as §1
Proteus mirabilis [3] = experiment: Antimicrobial activity against Proteus mirabilis at 100 ug/ml after 24 hrs by agar diffusion method; method in brief: as §1
Proteus vulgaris [4] = experiment: Antimicrobial activity against Proteus vulgaris at 50 ug/ml after 24 hrs by agar diffusion method; method in brief: as §1
[5] = tested on: Salmonella enterica subsp. enterica serovar Typhi str. CT18; experiment: Antimicrobial activity against Salmonella typhi at 50 ug/ml after 24 hrs by agar diffusion method
Method in brief: (§2)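 Agar well diffusion: about 9 ml nutrient agar in 9 cm Petri plates, seeded with the test organism. Wells cut with a cork borer and loaded with test compound at 25–100 per ml; tetracycline as control. Plates incubated 24 h at 37 °C. Read-out is the average diameter of the inhibition zone around each well, in mm.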

Staphylococcus aureus [6] = experiment: Antimicrobial activity against Staphylococcus aureus at 50 ug/ml after 24 hrs by agar diffusion method; method in brief: as §1
Proteus mirabilis [7] = experiment: Antimicrobial activity against Proteus mirabilis at 75 ug/ml after 24 hrs by agar diffusion method; method in brief: as §1
Proteus vulgaris [8] = experiment: Antimicrobial activity against Proteus vulgaris at 100 ug/ml after 24 hrs by agar diffusion method; method in brief: as §1
Proteus mirabilis [9] = experiment: Antimicrobial activity against Proteus mirabilis at 50 ug/ml after 24 hrs by agar diffusion method; method in brief: as §1
[10] = tested on: Salmonella enterica subsp. enterica serovar Typhi str. CT18; experiment: Antimicrobial activity against Salmonella typhi at 75 ug/ml after 24 hrs by agar diffusion method; method in brief: as §2
Proteus vulgaris [11] = experiment: Antimicrobial activity against Proteus vulgaris at 75 ug/ml after 24 hrs by agar diffusion method; method in brief: as §1
[12] = tested on: Salmonella enterica subsp. enterica serovar Typhi str. CT18; experiment: Antimicrobial activity against Salmonella typhi at 25 ug/ml after 24 hrs by agar diffusion method; method in brief: as §2
Staphylococcus aureus [13] = experiment: Antimicrobial activity against Staphylococcus aureus at 75 ug/ml after 24 hrs by agar diffusion method; method in brief: as §1
Staphylococcus aureus [14] = experiment: Antimicrobial activity against Staphylococcus aureus at 100 ug/ml after 24 hrs by agar diffusion method; method in brief: as §1
Proteus mirabilis [15] = experiment: Antimicrobial activity against Proteus mirabilis at 25 ug/ml after 24 hrs by agar diffusion method; method in brief: as §1
[16] = tested on: Salmonella enterica subsp. enterica serovar Typhi str. CT18; experiment: Antimicrobial activity against Salmonella typhi at 100 ug/ml after 24 hrs by agar diffusion method; method in brief: as §2

Row | Compound | zone of inhibition at 25 µg/mL (Staphylococcus aureus [1]) [mm] | zone of inhibition at 25 µg/mL (Proteus vulgaris [2]) [mm] | zone of inhibition at 100 µg/mL (Proteus mirabilis [3]) [mm] | zone of inhibition at 50 µg/mL (Proteus vulgaris [4]) [mm] | zone of inhibition at 50 µg/mL [5] [mm] | zone of inhibition at 50 µg/mL (Staphylococcus aureus [6]) [mm] | zone of inhibition at 75 µg/mL (Proteus mirabilis [7]) [mm] | zone of inhibition at 100 µg/mL (Proteus vulgaris [8]) [mm] | zone of inhibition at 50 µg/mL (Proteus mirabilis [9]) [mm] | zone of inhibition at 75 µg/mL [10] [mm] | zone of inhibition at 75 µg/mL (Proteus vulgaris [11]) [mm] | zone of inhibition at 25 µg/mL [12] [mm] | zone of inhibition at 75 µg/mL (Staphylococcus aureus [13]) [mm] | zone of inhibition at 100 µg/mL (Staphylococcus aureus [14]) [mm] | zone of inhibition at 25 µg/mL (Proteus mirabilis [15]) [mm] | zone of inhibition at 100 µg/mL [16] [mm]
1 | COc1ccc([C@@H]2CN(C)[C@@]3(C(=O)Nc4ccccc43)[C@]23CCc2c([nH]c4ccccc24)C3=O)cc1 | 12 | 11 | 21 | 13 | 14 | 14 | 16 | 20 | 13 | 18 | 18 | 12 | 17 | 20 | 9 | 21
2 | CN1C[C@@H](c2ccc([N+](=O)[O-])cc2)[C@@]2(CCc3c([nH]c4ccccc34)C2=O)[C@]12C(=O)c1cccc3cccc2c13 | 9 | 13 | 21 | 22 | 14 | 16 | 17 | > 40 | 13 | 18 | 27 | 11 | 21 | 31 | 9 | 25
3 | Cc1ccc([C@@H]2CN(C)[C@@]3(C(=O)Nc4ccccc43)[C@]23CCc2c([nH]c4ccccc24)C3=O)cc1 | 9 | 12 | 18 | 16 | 12 | 13 | 16 | 21 | 14 | 14 | 18 | 9 | 16 | 20 | 11 | 16
4 | CN1C[C@@H](c2ccccc2)[C@@]2(CCc3c([nH]c4ccccc34)C2=O)[C@]12C(=O)Nc1ccccc12 | 11 | 12 | 16 | 16 | 11 | 13 | 14 | 26 | 12 | 13 | 20 | 9 | 16 | 18 | 9 | 18
5 | CN1C[C@@H](c2ccc(Cl)cc2)[C@@]2(CCc3c([nH]c4ccccc34)C2=O)[C@]12C(=O)Nc1ccccc12 | 9 | 9 | 22 | 18 | 15 | 14 | 18 | 26 | 15 | 17 | 24 | 11 | 18 | 21 | 13 | 18
6 | CN(C)[C@@H]1C(O)=C(C(N)=O)C(=O)[C@@]2(O)C(O)=C3C(=O)c4c(O)cccc4[C@@](C)(O)[C@H]3C[C@@H]12 [TETRACYCLINE] | 22 | 18 | > 40 | 24 | 22 | 24 | 28 | > 40 | 24 | 28 | 28 | 18 | 28 | > 40 | 18 | > 40
